From PubChem
An excerpt weighted towards active compounds, which were near 2.8% of everything screened.
NPY1 pot ag: human NPY-Y1 potentiation or agonism, primary screen; P25929; NPY-Y1 expressing cells, potentiator/agonist activation; activation, % at 3.6 µM; hit rate 0.37% among 220,000; AID 1304; in the data active = activation above about 33%, passing the limit was not always enough;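 note: cells stimulated with NPY at EC10 then isoproterenol at EC100; 0% = low agonist plus stimulus and 100% = saturating agonist plus stimulus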
Measles CPE: protection of cells from measles virus | hit rate 1.5% among 140,000 | AID 841 | protection (pct of control), % at 4 µM | Measles virus-infected cells, CPE protection, absorbance; in the data active = protection mostly above about 24%, no sharp cut-off; inactive = mostly below about 26%
Rad51 HR inh: Rad51 (human) homologous recombination inhibition | Q06609 | hRad51 DNA strand exchange, fluorescence dequenching | inhibition, % at 10 µM | hit rate 0.085% among 200,000;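 active = inhibition above 40% at the single screening dose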;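 note: 0% = DMSO control wells and 100% = blanks with heterologous ssDNA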
Target sequence (Q06609 whole entry, looked up): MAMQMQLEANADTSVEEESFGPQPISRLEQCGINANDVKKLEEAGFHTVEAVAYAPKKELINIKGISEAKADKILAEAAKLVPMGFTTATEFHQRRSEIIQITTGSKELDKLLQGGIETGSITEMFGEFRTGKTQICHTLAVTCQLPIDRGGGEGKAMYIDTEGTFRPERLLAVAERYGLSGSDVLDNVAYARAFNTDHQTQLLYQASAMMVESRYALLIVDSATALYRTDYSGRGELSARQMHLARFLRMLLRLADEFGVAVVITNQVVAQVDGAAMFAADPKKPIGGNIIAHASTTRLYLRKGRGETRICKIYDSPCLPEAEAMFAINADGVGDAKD
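Test system: preformed human Rad51 ssDNA filaments; also added: Donor/quencher-labelled 47-bp dsDNA substrate; doses: 10 µM final, single point; times: 37 °C 15-min filament assembly, 30-min compound preincubation, 15-min exchange; detection: FRET fluorescence dequenching, excitation 485 nm, emission 520 nm; read-out basis: Fluorescence-based percent inhibition, control- and blank-normalised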
NPY-Y2 PAM-ag: human NPY-Y2 potentiation or agonism, primary screen | cells expressing NPY-Y2, potentiator/agonist read-out | activation, % at 3.6 µM | hit rate 0.45% among 220,000 | AID 1359; in the data active = activation above about 27%;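 note: cells stimulated with NPY near EC25 plus isoproterenol at EC100; 0% = vehicle plus submaximal agonist and 100% = vehicle plus saturating agonist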
Target sequence (P49146 whole entry, looked up): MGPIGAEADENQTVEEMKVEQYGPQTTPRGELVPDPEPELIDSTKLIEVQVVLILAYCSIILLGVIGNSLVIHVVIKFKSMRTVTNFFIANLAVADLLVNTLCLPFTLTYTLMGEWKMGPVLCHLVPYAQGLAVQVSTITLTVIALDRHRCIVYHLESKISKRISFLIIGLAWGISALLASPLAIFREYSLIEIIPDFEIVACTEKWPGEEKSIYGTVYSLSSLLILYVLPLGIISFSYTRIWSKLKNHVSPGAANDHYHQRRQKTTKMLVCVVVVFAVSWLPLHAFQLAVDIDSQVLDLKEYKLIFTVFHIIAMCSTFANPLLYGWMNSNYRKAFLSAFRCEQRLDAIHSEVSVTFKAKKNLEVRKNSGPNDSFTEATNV
NPY Y2 blocker: antagonists of human neuropeptide Y receptor Y2. inhibition, % at 2.7 µM. NPY-Y2 expressing cells, antagonist mode. P49146. hit rate 0.99% among 140,000; in the data active = inhibition above about 17%;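 note: 0% = vehicle with agonist challenge and 100% = reference antagonist with challenge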
NPY-Y1 antag: NPY-Y1 (human) receptor antagonism; inhibition, % at 3.6 µM; P25929; hit rate 1% among 200,000; HEK293-CNG Y1 cells, membrane potential fluorescence; NPY at EC95, then isoproterenol;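 active = inhibition above the campaign mean inhibition of all tested compounds plus 3 SD, cut at about 20% in these data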;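 note: 0% = DMSO wells given NPY plus isoproterenol and 100% = isoproterenol alone without NPY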
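Test system: HEK293 cells co-expressing NPY Y1 receptor and cyclic-nucleotide gated channel; Also added: NPY (25 nM), isoproterenol (1 µM), Ro 20-1724 (25 µM); Compound dosing: one concentration, 3.6 µM, in 0.4% DMSO; Timing: dye 3 h, compound 60 min room temperature, stimulation 45 min; Technique: Membrane-potential fluorescent dye readout.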
NPY1 antag ctr: antagonizes human NPY-Y1, counter-screen to NPY-Y2 antagonists; inhibition, % at 3.6 µM; hit rate 19% among 710; cell-based NPY-Y1 antagonism counterscreen; shares compounds with NPY Y2 blocker;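 note: cells challenged with NPY then isoproterenol with cAMP sensed through a CNG channel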
NPY2 antag conf: human NPY-Y2 antagonism, confirmation; hit rate 32% among 710; shares compounds with NPY Y2 blocker; inhibition, % at 2.8 µM; HEK293 NPY-Y2 CNG channel, membrane potential fluorescence;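 active = mean inhibition of triplicate wells above the hit cutoff set in the primary screen, cut at about 17% in these data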;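 note: 0% = DMSO with NPY challenge and 100% = BIIE0246 high control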
NPY1 antag conf: confirmation of human neuropeptide Y receptor Y1 antagonists | shares compounds with NPY-Y1 antag | HEK293-CNG NPY-Y1, membrane potential fluorescence, cAMP; NPY challenge against isoproterenol-raised cAMP | inhibition, % at 3.6 µM | hit rate 21% among 1,200 | AID 1254;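 note: 0% = vehicle with agonist plus stimulus and 100% = stimulus alone without agonist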
NPY-Y2 antag ct: antagonizes human NPY-Y2, counter-screen to NPY-Y1 antagonists. inhibition, % at 3.6 µM. HEK293 NPY-Y2 CNG membrane potential fluorescence, antagonism; cells given NPY, then isoproterenol. hit rate 28% among 1,200. shares compounds with NPY-Y1 antag; in the data active = inhibition above about 17%;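 note: 0% = DMSO with agonist challenge and 100% = reference antagonist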
NPY-Y2 pot conf: human NPY-Y2 potentiation or agonism, confirmation. cell-based NPY-Y2 potentiator/agonist assay. hit rate 20% among 450. activation, % at 3.6 µM. shares compounds with NPY-Y2 PAM-ag; in the data active = activation above about 33%
NPY-Y1 counter: NPY-Y1 potentiation or agonism as NPY-Y2 counter-screen; shares compounds with NPY-Y2 PAM-ag; activation, % at 3.6 µM; Y1 HEK293-CNG cells, membrane potential fluorescence; AID 1651; hit rate 20% among 450; in the data active = activation above about 45%;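 note: cells stimulated with submaximal NPY then isoproterenol with phosphodiesterase inhibitor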
NPY-Y1 ag 2: human NPY-Y1 agonism as NPY-Y2 potentiator counter-screen; HEK293 Y1-CNGC, membrane potential fluorescence; AID 1702; shares compounds with NPY-Y2 PAM-ag; activation, % at 3.6 µM; hit rate 37% among 450;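 active = activation above the mean of DMSO-only control wells plus 3 SD, cut at about 18% in these data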;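 note: cells stimulated with 1 µM isoproterenol plus the PDE inhibitor Ro 20-1724; 0% = isoproterenol with DMSO and no NPY and 100% = 40 nM NPY; Y1 agonists lower the membrane potential dye signal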
CNGC inh: blocks CNG channel activity, counter-screen for NPY-Y2 potentiators; inhibition, % at 3.6 µM; HEK293-CNG parental, isoproterenol cAMP, membrane potential fluorescence; AID 1703; shares compounds with NPY-Y2 PAM-ag; hit rate 32% among 450;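 active = inhibition above the control-well mean plus 3 SD of those wells, cut at about 22% in these data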;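 note: 0% = DMSO with isoproterenol and 100% = DMSO without isoproterenol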
Y2 agonist ctr: counter-screen for NPY-Y2 potentiators: agonists of human NPY-Y2. shares compounds with NPY-Y2 PAM-ag. HEK293 Y2/CNGC cells, membrane potential fluorescence, agonist mode. activation, % at 3.6 µM. hit rate 56% among 450;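 active = activation above the mean of solvent-only control wells plus 3 SD, cut at about 10% in these data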;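 note: cells stimulated by isoproterenol with no NPY added so direct agonism is tested; 0% = DMSO with isoproterenol alone and 100% = NPY at EC100 plus isoproterenol; agonism lowers probe fluorescence through less cAMP and CNG channel opening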
The depositor's hits bear a star; nt = not tested or not shown. Cut-off read from the data, not from the text of the source, unless noted: active = inhibition above about 20%; inactive = the rest.

SMILES	NPY1 pot ag	Measles CPE	Rad51 HR inh	NPY-Y2 PAM-ag	NPY Y2 blocker	NPY-Y1 antag	NPY1 antag conf	NPY-Y2 antag ct	others
COc1ccccc1CNC(=O)c1c(N)n(CCCN2CCOCC2)c2nc3ccccc3nc12	-12	3	nt	-5	14	23*	9	7
COC(=O)Nc1nc(-c2ccccc2)c(C(=O)c2ccc(Cl)cc2)s1	-13	7	5	-24	6	6	nt	nt
Cc1ccccc1C(=O)N1CCN=C1SCc1ccc([N+](=O)[O-])cc1	9	nt	nt	-13	nt	8	nt	nt
O=C(CN1C(=O)CSc2ccc(S(=O)(=O)N3CCOCC3)cc21)NCCCN1CCc2ccccc2C1	16	nt	-1	11	nt	0	nt	nt
CCOc1cc(/C=N/n2nnnc2N)ccc1OCc1c(C)no[n+]1[O-]	0	3	26	-22	7	21*	9	9
c1ccc(CN2CCN(c3nc(-c4ccccc4)nc(-n4ccnc4)n3)CC2)cc1	-116	9	-34	-31	16	40*	24*	23*
Oc1ccc(/C=N/N2CCN(C3c4ccccc4-c4ccccc43)CC2)cc1O	2	nt	nt	10	nt	nt	nt	nt
COc1ccc(-n2c(SCC(=O)NCC3CCCO3)nc3ccccc32)cc1 (centres undefined)	-2	7	1	-1	4	2	nt	nt
c1ccc(C(Cc2nc(-c3ccncc3)no2)c2ccccc2)cc1	38	4	nt	42*	23*	3	nt	nt	NPY1 antag ctr=9;NPY2 antag conf=4;NPY-Y2 pot conf=14;NPY-Y1 counter=-11;NPY-Y1 ag 2=2;CNGC inh=-9;Y2 agonist ctr=2
O=S(=O)(c1ccccc1)N1CCN(C2CCCCCCC2)CC1	2	5	5	-9	3	7	nt	nt
COCCCNCCCCOc1c(Cl)cc(C)cc1Br	-39	4	-4	-10	7	31*	7	13
CCN(CC)CCN(C(=O)Cn1nnc(-c2ccc(C)o2)n1)C(C(=O)NC(C)(C)C)c1cccs1 (centres undefined)	-60	nt	6	-53	nt	45*	21*	34*
COc1ccc(C)cc1NC(=O)C1CC(=O)N(Cc2ccco2)C1 (centres undefined)	-11	5	2	13	2	1	nt	nt
NNC(=O)C1CC1c1ccccc1 (centres undefined)	-16	19	-13	-1	1	0	nt	nt
CC(C)CNC(=O)c1ccccc1NC(=O)Nc1ccccc1	2	3	-3	-12	2	5	nt	nt
OC1CCN(Cc2cccc(Oc3ccccc3)c2)CC1	1	5	-4	5	2	-2	nt	nt
O=C(Nc1ccc(Br)cc1F)c1cccnc1	-4	6	1	-11	5	-1	nt	nt
CCOc1ccccc1N(C)C(=O)c1nn(-c2ccc(OC)cc2OC)c(=O)c2ccccc12	6	nt	16	8	nt	8	nt	nt
CC(Oc1ccc(F)cc1)C(=O)Nc1ccc2ccccc2c1 (centres undefined)	-21	7	-1	-2	16	41*	14	11
Cc1ccc(-c2cc3cccc[n+]3cc2-c2ccc(C)cc2)cc1	-62	7	2	-16	14	22*	32*	21*
Cc1cc(C(=O)N/N=C(\CCC(=O)O)c2cccs2)c2ccccc2n1	1	nt	-6	14	nt	35*	-6	3
COc1ccc(C(=O)CSc2nnc(-c3ccccc3)o2)cc1	-2	5	3	2	6	8	nt	nt
O=C(COC(=O)C12CC3CC(CC(Br)(C3)C1)C2)N1CCOCC1	-5	nt	2	11	nt	0	nt	nt
CCCCC12CN3CC(C)(CN(C1)C31C(=O)N(C)c3ccc(C)cc31)C2=O (centres undefined)	-7	6	-22	11	3	21*	2	8
COC(=O)c1sc(-c2ccc(Cl)cc2)cc1NC(=O)c1ccccc1C(=O)O	12	nt	23	2	nt	nt	nt	nt
SMILES	NPY1 pot ag	Measles CPE	Rad51 HR inh	NPY-Y2 PAM-ag	NPY Y2 blocker	NPY-Y1 antag	NPY1 antag conf	NPY-Y2 antag ct	others
COc1ccc(CNCC(O)(c2ccc(F)cc2)c2ccc(F)cc2)cc1	1	nt	-32	-4	nt	32*	10	11
COC(=O)C1=CN(Cc2ccc(OC)cc2)C=C(C(=O)OC)C1c1ccsc1	7	nt	-6	-9	nt	9	nt	nt
Cc1cc(C)n(-c2nnc(C)n2/N=C/c2ccco2)n1	4	2	-4	-7	-1	-3	nt	nt
CSc1ccc(CN2CCC(CO)(Cc3ccc(Cl)cc3)CC2)cc1	-75	nt	-34	-48	nt	52*	39*	48*
Cc1cccc(NC(=O)C2C3CCC4C(CCC32)C4(Cl)Cl)c1 (centres undefined)	-8	3	11	-1	16	28*	15	6
CCOC(=O)C1(CCCc2ccccc2)CCN(C2CCSCC2)CC1	-10	nt	0	-10	nt	52*	29*	15
Cc1ccc(-n2ncc(C(=O)Nc3cc(Cl)cc(Cl)c3)c2C2CCNCC2)cc1C	21	nt	-13	51*	nt	34*	16	11	NPY-Y2 pot conf=48*;NPY-Y1 counter=62*;NPY-Y1 ag 2=12;CNGC inh=26*;Y2 agonist ctr=31*
CCOC(=O)N1CCN(C(=O)CSCC(=O)Nc2nc(-c3ccc(-c4ccccc4)cc3)cs2)CC1	-44	44*	-1	33*	7	21*	14	8	NPY-Y2 pot conf=-11;NPY-Y1 counter=-40;NPY-Y1 ag 2=-32;CNGC inh=-11;Y2 agonist ctr=-1
Cc1ccc(NC(=O)c2ccccc2OCc2ccc([N+](=O)[O-])cc2)nc1	5	nt	nt	-21	nt	5	nt	nt
COc1ccc2c(c1)C(C)=CC(C)(C)N2S(=O)(=O)c1ccc(Br)cc1	-15	nt	-6	-18	nt	55*	27*	22*
